Results on one molecule are retold here after ChEMBL document CHEMBL4017495, “Identification and Characterization of the First Selective Y4 Receptor Positive Allosteric Modulator” (J Med Chem, 2017).

Activity calls are given as the source filed them. The calls are words filed in the database; no cut-off is given here.

Experiment [1] concerns the target T1, Neuropeptide Y receptor type 4 (Homo sapiens, UniProt P50391). The experiment can be described thus: Positive allosteric modulation of human C-terminal eYFP-fused human NY4 receptor expressed in African green monkey COS7 cells co-expressing delta6Galphaqi4-myr assessed as potentiation of pancreatic polypeptide-mediated Ca2+ flux treated at 20 secs post baseline detection followed by addition of pancreatic polypeptide after 140 secs by Fluo2-AM fluorescent dye based-assay. It counts as functional, cell-based. The procedure, abridged: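 COS7 cells stably co-expressing Y4R-eYFP and Δ6Gαqi4-myr were seeded overnight. They were loaded with 2.4 μM Fluo2-AM in HBSS/20 mM HEPES/[…] for 60 min at 37 °C, then kept in assay buffer. Fluorescence was read at ex 485/em 525 nm. Compound was added after a 20 s baseline and peptide at 140 s. Response was taken as x-fold over basal, normalized to the DMSO control, and fitted to an operational model of allosterism. Duplicates, at least three independent runs.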
A general note: A change in cytosolic calcium serves as a functional read-out for many receptors and channels.

Experiment [2] deals with Neuropeptide Y receptor type 4 (Mus musculus) (UniProt Q61041). The experiment can be described thus: Positive allosteric modulation of NY4 receptor in mouse descending colon mucosa assessed as increase in mucosal antisecretory response to pancreatic polypeptide at 30 uM preincubated for 5 mins followed by pancreatic polypeptide addition after 20 mins. The procedure, abridged: (§1)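 Mouse descending colon mucosa was mounted in Ussing chambers (0.14 cm2 exposed) in oxygenated Krebs–Henseleit at 37 °C, voltage-clamped at 0 mV, with Isc recorded continuously. After a stable basal Isc (20–30 min), basolateral pretreatment was 30 μM compound or DMSO vehicle (0.3%) for 5 min. VIP (10 nM) was given for 5–10 min, then single rat PP additions (3, 10 or 30 nM). PYY (10 nM) followed 20 min later.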

For experiment [3], the target named is T2, Neuropeptide Y receptor type 1/2 (Mus musculus) (UniProt Q04573+P97295). The experiment can be described thus: Positive allosteric modulation of NY1/2 receptor in mouse descending colon mucosa assessed as increase in mucosal antisecretory response to peptide YY at 30 uM preincubated for 5 mins followed by pancreatic polypeptide addition after 20 mins. The procedure, abridged:
as §1

For experiment [4], the target named is T2, Neuropeptide Y receptor type 1/2 (Mus musculus). Kind of experiment: Positive allosteric modulation of NY1/2 receptor in mouse descending colon mucosa assessed as increase in mucosal antisecretory response to vasoactive intestinal polypeptide at 30 uM preincubated for 5 mins followed by pancreatic polypeptide addition after 20 mins. In outline: as §1
The target in experiment [5] is Neuropeptide Y receptor type 4 (Mus musculus) (UniProt Q61041). Kind of experiment: Agonist activity at NY4 receptor in mouse descending colon mucosa assessed as increase in mucosal antisecretory response at 30 uM incubated for 5 mins. In outline: as §1
The target of experiment [6] is T1, Neuropeptide Y receptor type 4.
Experiment [7] has the same target. The source holds these as a separate data set.
The target is the same in experiment [8]. The source holds these as a separate data set.
The target is the same in experiment [9]. The source holds these as a separate data set.
Experiment [10] has the same target. The source holds these as a separate data set.
Experiment [11] shares this target. This is another data set of the same source.
For experiment [12] the target is unchanged. This is another data set of the same source.
For experiment [13] the target is unchanged. This is another data set of the same source.
The target is the same in experiment [14]. The source holds these as a separate data set.
Experiment [15] has the same target. The conditions noted are these: 30 uM.
The target is the same in experiment [16]. The conditions noted are these: 30 uM. This is another data set of the same source.
For experiment [17] the target is unchanged. The conditions noted are these: 30 uM. This is another data set of the same source.
Experiment [18] shares this target. The conditions noted are these: HEK293, 30 uM.
For experiment [19] the target is unchanged. The conditions noted are these: HEK293, 30 uM. The source holds these as a separate data set.
Experiment [20] shares this target. The conditions noted are these: HEK293, 30 uM. The source holds these as a separate data set.

T1 sequence (P50391 whole entry, the tested form may be a part): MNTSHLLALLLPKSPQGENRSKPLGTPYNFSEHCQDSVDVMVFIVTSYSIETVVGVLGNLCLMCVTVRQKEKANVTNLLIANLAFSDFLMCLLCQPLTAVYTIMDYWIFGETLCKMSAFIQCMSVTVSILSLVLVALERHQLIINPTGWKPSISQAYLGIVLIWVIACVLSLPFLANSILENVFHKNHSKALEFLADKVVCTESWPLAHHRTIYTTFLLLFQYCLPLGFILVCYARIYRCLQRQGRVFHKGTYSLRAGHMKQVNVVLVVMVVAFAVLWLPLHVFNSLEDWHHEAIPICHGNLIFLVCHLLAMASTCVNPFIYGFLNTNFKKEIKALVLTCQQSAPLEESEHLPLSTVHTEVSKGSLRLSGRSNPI
T2 sequence (P97295 whole entry, looked up): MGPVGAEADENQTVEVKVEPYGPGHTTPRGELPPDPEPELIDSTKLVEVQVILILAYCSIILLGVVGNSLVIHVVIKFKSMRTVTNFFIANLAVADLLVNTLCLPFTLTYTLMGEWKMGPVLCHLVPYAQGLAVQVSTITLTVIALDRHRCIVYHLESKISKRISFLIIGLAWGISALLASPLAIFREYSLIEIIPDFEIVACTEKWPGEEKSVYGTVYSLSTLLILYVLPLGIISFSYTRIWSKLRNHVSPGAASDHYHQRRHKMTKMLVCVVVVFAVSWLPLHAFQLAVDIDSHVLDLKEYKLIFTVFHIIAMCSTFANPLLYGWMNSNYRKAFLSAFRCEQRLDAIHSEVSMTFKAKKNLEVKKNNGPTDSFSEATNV
T2 sequence (Q04573 whole entry, looked up): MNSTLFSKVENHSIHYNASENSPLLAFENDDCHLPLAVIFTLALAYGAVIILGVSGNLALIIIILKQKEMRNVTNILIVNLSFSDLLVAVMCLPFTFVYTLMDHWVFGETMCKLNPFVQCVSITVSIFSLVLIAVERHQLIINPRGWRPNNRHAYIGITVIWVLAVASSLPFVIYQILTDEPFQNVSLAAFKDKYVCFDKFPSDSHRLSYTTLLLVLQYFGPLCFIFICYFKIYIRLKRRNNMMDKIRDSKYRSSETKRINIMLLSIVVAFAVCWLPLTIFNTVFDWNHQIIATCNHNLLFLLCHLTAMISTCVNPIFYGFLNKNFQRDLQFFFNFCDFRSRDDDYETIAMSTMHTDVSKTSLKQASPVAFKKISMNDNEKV
Neuropeptide Y receptor type 4 (Mus musculus), sequence (Q61041 whole entry): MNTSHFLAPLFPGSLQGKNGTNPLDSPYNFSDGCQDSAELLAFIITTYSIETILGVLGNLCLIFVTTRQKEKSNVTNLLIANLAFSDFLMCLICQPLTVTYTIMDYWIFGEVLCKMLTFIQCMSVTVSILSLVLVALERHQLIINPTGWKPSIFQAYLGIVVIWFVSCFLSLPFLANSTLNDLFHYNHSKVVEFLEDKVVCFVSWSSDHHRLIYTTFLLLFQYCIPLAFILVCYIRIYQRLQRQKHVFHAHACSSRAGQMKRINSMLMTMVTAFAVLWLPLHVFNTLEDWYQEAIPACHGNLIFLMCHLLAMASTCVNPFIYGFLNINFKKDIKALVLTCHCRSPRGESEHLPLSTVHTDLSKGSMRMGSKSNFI

`CC(C)(C)c1ccc(OC2CCCCC2O)cc1` (stereo not given): the EC50 in [1] came out at 5.1 µM. Further, in experiment [2], the outcome was Active. Also, the result in [3], in [4] and in [5] was inactive. The log(activity) in experiment [6] turned out to be 0.9; in experiment [7], 0.3; in [8], 0.79; in experiment [9], 0.41; in [10], 0.46; in experiment [11] it was 0.36. In addition, the pKb in [12], in experiment [13] and in experiment [14] was 4.4 each time. Moreover, the Emax in experiment [15] amounted to 94%; in experiment [16] it was 89%; in experiment [17], 95%; in experiment [18], 118%; in [19], 145%; in [20] it was 144%.

One may read the EC50 as the concentration at which the effect is half-maximal. What is called pKb is the negative decadic logarithm of the Kb, by convention in mol/L. Usually Emax stands for the greatest response seen or fitted, relative to the assay's reference.
